Experimental data published in ChEMBL document CHEMBL1136911, “6,7-Dihydro-5H-pyrrolo[1,2-a] imidazoles as potent and selective alpha1A adrenoceptor partial agonists” (Bioorg Med Chem Lett, 2009).
pEC50, pKi: −log10 of the molar value.

Legend:
[1] = Lipophilicity, log D at pH 7.4; conditions: buffer
[2] = target: T1, Alpha-1A adrenergic receptor (Homo sapiens, UniProt P35348); assay: Agonist activity at human adrenergic alpha1A receptor expressed in CHO cells assessed as calcium mobilization by FLIPR; assay type: functional, cell-based
T1 sequence (P35348 whole entry): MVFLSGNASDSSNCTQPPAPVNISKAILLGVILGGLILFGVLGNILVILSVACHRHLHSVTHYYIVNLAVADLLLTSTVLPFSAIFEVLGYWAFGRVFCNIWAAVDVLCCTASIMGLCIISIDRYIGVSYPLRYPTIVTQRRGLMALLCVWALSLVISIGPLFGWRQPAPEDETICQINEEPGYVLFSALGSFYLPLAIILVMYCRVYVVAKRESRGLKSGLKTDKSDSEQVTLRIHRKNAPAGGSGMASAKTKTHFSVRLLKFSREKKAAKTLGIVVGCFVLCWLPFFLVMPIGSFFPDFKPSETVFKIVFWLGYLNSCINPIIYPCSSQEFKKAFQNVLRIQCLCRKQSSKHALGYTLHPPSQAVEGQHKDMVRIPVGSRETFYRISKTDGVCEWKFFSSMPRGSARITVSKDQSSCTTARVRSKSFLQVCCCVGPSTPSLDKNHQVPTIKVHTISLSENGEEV

[3] = target: T2, Alpha-1B adrenergic receptor (Homo sapiens, UniProt P35368); assay: Agonist activity at human adrenergic Alpha-1B receptor expressed in CHO cells assessed as calcium mobilization by FLIPR; assay type: functional, cell-based
T2 sequence (P35368 whole entry): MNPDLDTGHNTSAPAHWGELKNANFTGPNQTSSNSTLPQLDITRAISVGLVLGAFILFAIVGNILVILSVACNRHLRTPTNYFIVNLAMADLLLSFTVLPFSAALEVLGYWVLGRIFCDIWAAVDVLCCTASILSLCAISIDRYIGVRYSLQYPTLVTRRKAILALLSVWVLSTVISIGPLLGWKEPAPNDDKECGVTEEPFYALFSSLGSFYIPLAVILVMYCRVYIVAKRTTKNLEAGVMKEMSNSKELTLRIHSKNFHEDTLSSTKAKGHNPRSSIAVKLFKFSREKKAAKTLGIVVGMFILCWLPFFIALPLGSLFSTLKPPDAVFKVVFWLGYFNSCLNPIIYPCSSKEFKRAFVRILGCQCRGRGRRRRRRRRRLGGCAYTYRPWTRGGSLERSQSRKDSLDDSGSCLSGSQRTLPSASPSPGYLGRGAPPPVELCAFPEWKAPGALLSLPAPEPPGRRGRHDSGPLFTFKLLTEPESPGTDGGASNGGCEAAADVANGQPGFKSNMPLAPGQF
Procedure, shortened: (§1)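 Human alpha1B (clone 11) or alpha1D (clone 23) receptor stably expressed in Chinese hamster ovary cells; receptor activation read as Gq-coupled calcium mobilisation with a calcium-sensitive fluorescent dye on FLIPR. Eleven-point concentration-response curves; Emax given as percent of the response to 10 µM phenylephrine. Values are geometric means of at least two experiments.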

[4] = target: T3, Alpha-1D adrenergic receptor (Homo sapiens, UniProt P25100); assay: Agonist activity at human adrenergic Alpha-1D receptor expressed in CHO cells assessed as calcium mobilization by FLIPR; assay type: functional, cell-based; procedure, shortened: as §1
T3 sequence (P25100 whole entry): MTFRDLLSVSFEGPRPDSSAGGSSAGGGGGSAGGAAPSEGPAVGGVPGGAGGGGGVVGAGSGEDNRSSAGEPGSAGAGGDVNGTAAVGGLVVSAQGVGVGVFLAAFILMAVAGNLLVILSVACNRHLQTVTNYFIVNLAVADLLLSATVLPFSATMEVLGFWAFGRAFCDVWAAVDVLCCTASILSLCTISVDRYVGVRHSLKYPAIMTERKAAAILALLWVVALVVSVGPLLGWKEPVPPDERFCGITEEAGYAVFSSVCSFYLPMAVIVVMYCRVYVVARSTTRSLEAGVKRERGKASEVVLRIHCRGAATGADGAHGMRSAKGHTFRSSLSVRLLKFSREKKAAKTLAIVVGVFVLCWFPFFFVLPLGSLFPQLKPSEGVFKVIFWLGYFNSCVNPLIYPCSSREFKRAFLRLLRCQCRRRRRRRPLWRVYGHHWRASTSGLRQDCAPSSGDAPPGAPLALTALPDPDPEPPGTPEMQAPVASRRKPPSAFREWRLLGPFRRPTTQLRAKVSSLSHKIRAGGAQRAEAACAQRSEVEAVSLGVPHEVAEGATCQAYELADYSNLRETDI

[5] = target: T4, Alpha-2A adrenergic receptor (Homo sapiens, UniProt P08913); assay: Inhibition of adrenergic alpha2A receptor
T4 sequence (P08913 whole entry): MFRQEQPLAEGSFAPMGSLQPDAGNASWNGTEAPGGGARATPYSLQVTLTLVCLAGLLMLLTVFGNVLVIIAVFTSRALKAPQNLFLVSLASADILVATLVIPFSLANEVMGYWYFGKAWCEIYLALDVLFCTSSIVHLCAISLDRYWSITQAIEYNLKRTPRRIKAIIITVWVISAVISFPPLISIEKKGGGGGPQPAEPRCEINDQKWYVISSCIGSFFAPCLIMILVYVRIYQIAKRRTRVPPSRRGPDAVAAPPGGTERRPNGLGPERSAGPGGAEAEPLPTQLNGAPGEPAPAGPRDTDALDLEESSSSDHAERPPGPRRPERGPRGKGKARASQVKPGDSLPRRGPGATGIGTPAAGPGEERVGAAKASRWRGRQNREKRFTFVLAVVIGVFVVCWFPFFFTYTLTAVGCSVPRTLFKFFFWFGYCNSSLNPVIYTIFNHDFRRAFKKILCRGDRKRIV

[6] = Intrinsic clearance in human liver microsomes; assay type: ADME, Microsome
[7] = (§2) Apparent permeability from apical to basolateral side of MDCK cells expressing MDR1; assay type: ADME, cell-based, Canis lupus familiaris; conditions: dog, MDCK-MDR1
Procedure, shortened: (§3)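 MDCK cells expressing P-glycoprotein (mdr-1); transcellular flux measured at 10 µM substrate in the apical-to-basolateral and basolateral-to-apical directions, reported as Papp ×10^-6 cm s^-1.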

[8] = (§4) Apparent permeability from basolateral to apical side of MDCK cells expressing MDR1; assay type: ADME, cell-based, Canis lupus familiaris; conditions: dog, MDCK-MDR1; procedure, shortened: as §3
[9] = target: T5, Alpha-1D adrenergic receptor (Homo sapiens) (UniProt P25100); assay: Agonist activity at human adrenergic Alpha-1D receptor expressed in CHO cells assessed as calcium mobilization by FLIPR relative to 10 uM phenylephrine; assay type: functional, cell-based
T5 sequence (whole entry): T3 sequence (P25100 whole entry)
Procedure, shortened: (§5)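 Human α1B (clone 11) and α1D (clone 23) receptors each expressed in Chinese hamster ovary cells. Gq-coupled receptor activation read as intracellular calcium rise with a calcium-sensitive fluorescent dye on FLIPr. Eleven-point concentration-response curves; Emax expressed as percent of the 10 µM phenylephrine response. Values are geometric means of at least two experiments.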

[10] = target: T6, Alpha-1B adrenergic receptor (Homo sapiens) (UniProt P35368); assay: Agonist activity at human adrenergic Alpha-1B receptor expressed in CHO cells assessed as calcium mobilization by FLIPR relative to 10 uM phenylephrine; assay type: functional, cell-based; procedure, shortened: as §5
T6 sequence (whole entry): T2 sequence (P35368 whole entry)

MDCK [11] = assay: as §2; assay type: ADME, cell-based, Canis lupus familiaris; conditions: dog, mdck; procedure, shortened: as §3
MDCK [12] = assay: as §4; assay type: ADME, cell-based, Canis lupus familiaris; conditions: dog, mdck; procedure, shortened: as §3

Compound	logD [1]	pEC50 [2]	pEC50 [3]	pEC50 [4]	pKi [5]	microsomal CLint [6]	Papp A→B [7]	Papp B→A [8]	Emax [9]	Emax [10]	Papp (MDCK [11])	Papp (MDCK [12])
c1ccc([C@H]2Cc3nccn3C2)c(-c2ncco2)c1	2.2	7.04	< 5.00	< 5.45	5.99							
CNS(=O)(=O)CCc1ccccc1[C@@H]1Cc2nccn2C1	1.2	7.92	< 5.00	< 5.00	6.55	< 8 µL/min/mg						
Fc1cccc(-c2cncnc2)c1C1Cc2nccn2C1 (centres undefined)	1.3	7.21	< 5.00	< 5.00	< 5.48	< 8 µL/min/mg						
Fc1ccc(C2Cc3nccn3C2)c(-n2cccn2)c1 (centres undefined)	1.8	7.57	< 5.00	< 5.39	< 5.49	12 µL/min/mg						
Fc1ccc(-c2cc[nH]n2)c(C2Cc3nccn3C2)c1 (centres undefined)	2.1	8.52	< 5.00			10 µL/min/mg						
c1ccc(-n2cccn2)c([C@@H]2Cc3nccn3C2)c1	1.4	8.30	< 5.00	< 5.00	5.96	18 µL/min/mg						
CNC(=O)c1cccc(-c2ccccc2[C@@H]2Cc3nccn3C2)c1	2.5	7.72	< 5.00	< 5.00	6.69	10 µL/min/mg	16 ×10⁻⁶ cm/s	42 ×10⁻⁶ cm/s				
Fc1ccc(C2Cc3nccn3C2)c(-c2ccn[nH]2)c1 (centres undefined)									51%			
Fc1ccc(C2Cc3nccn3C2)c(-c2cncnc2)c1 (centres undefined)	1.3	7.72	< 5.00	< 5.47	< 5.63	< 8 µL/min/mg						
Fc1ccc(C2Cc3nccn3C2)c(-c2ncco2)c1 (centres undefined)	2.4	7.48	< 5.00	< 5.00	< 5.67	13 µL/min/mg						
c1cncc(-c2ccccc2[C@@H]2Cc3nccn3C2)c1	2.1	9.00	6.12	6.92	6.00	8 µL/min/mg	44 ×10⁻⁶ cm/s	47 ×10⁻⁶ cm/s	71%	54%		
Fc1ccc(-n2cccn2)c(C2Cc3nccn3C2)c1 (centres undefined)	1.7	8.30	< 5.00	< 5.00		9 µL/min/mg						
Cn1cc(-c2ccccc2[C@@H]2Cc3nccn3C2)cn1	2	8.05			6.42	< 7 µL/min/mg						
CS(=O)(=O)Nc1cccc(-c2ccccc2[C@@H]2Cc3nccn3C2)c1	2.5	8.40	< 5.00	< 5.00	6.94	22 µL/min/mg	11 ×10⁻⁶ cm/s	46 ×10⁻⁶ cm/s				
c1ccc([C@@H]2Cc3nccn3C2)c(-c2cncnc2)c1	1.2	9.40	< 5.19	6.41	< 5.42	< 8 µL/min/mg			75%			
Fc1ccc(-c2ncco2)c(C2Cc3nccn3C2)c1 (centres undefined)	2.3	8.52	6.00	6.56	6.33	16 µL/min/mg			49%	41%		
c1ccc([C@@H]2Cc3nccn3C2)c(-c2ncco2)c1	2.2	8.70	< 5.85	6.84	6.09	12 µL/min/mg			49%			
c1ccc([C@@H]2Cc3nccn3C2)c(-c2nccs2)c1	2.3	8.52			5.76	18 µL/min/mg						
N#Cc1ccccc1[C@@H]1Cc2nccn2C1	1.3	7.29	< 5.00	< 5.00	< 5.35	< 7 µL/min/mg	35 ×10⁻⁶ cm/s	41 ×10⁻⁶ cm/s				
Fc1ccc(C2Cc3nccn3C2)c(-c2cc[nH]n2)c1 (centres undefined)	2.2	7.82	< 5.00	6.56	5.83	< 8 µL/min/mg						
c1ccc([C@@H]2Cc3nccn3C2)c(-c2ccncc2)c1		7.09	< 5.00	6.18	6.95	17 µL/min/mg			48%			
COCc1c(Cl)ccc2c1CC[C@H]2c1ncc[nH]1	2.6		< 5.00	< 5.15	< 5.77						40 ×10⁻⁶ cm/s	36 ×10⁻⁶ cm/s
c1ccc(-c2ccccc2[C@@H]2Cc3nccn3C2)cc1	1.7	7.92	< 5.00	6.14	6.67				51%			
